≈ marks a conversion by molar mass, not a printed value. Calls of active or inactive are those of the source. The rule behind the calls is not given here.
Experiments:
[1] = system: B16; experiment: Growth inhibitory effect when administered at dose of 2.0 mg/kg/day given in the schedule of 1,2,3,4,7 day against (B16) mouse melanoma at eleventh day was determined; ND= No data; type: functional
Outline: (§1)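 Mice given the agent on days 1, 2, 3, 4 and 7. Doxorubicin was given in physiological solution (0.9% NaCl, pH 6.2). Prodrugs were given in the same solution with 2% DMSO and 0.3% agarose. Tumour growth inhibition (%) was read on fixed days against a vehicle-treated control; in the 2.0 mg/kg/day series, controls received physiological solution only. Negative values mean tumour growth was activated.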

[2] = system: B16; experiment: In vitro cytotoxic concentration against mouse melanoma cell line (B16) using MTT coloration; type: functional, cell-based
[3] = system: B16; experiment: Growth inhibitory effect when administered at dose of 1.5 mg/kg/day given in the schedule of 1,2,3,4,7 day against (B16) mouse melanoma at eleventh day was determined; type: functional; conditions: B16, read-out: Inhibition; outline: as §1
[4] = system: B16; experiment: Growth inhibitory effect when administered at dose of 1.5 mg/kg/day given in the schedule of 1,2,3,4,7 day against (B16) mouse melanoma at fourteenth day was determined; type: functional; conditions: B16, read-out: Inhibition; outline: as §1
[5] = system: Mus musculus; experiment: Physiological change in cardiomyocytes after the treatment of male JRC mice with transplanted sarcoma S-180 by the administration of compound at dose of 5.0 mg/kg/day cells isolated on the 9th day by using MTT assay; type: functional
Outline: (§2)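 Male JRC mice, healthy or bearing Sarcoma S-180, were dosed on days 1, 2, 3, 4 and 7. Cardiomyocytes were isolated on day 9 and resuspended in DMEM with 4% FBS, 2 mM glutamine, 13 mM NaHCO₃, 10 mM HEPES and streptomycin. After 4 h at 37° (95% air/5% CO₂), serum was omitted. Intracellular peptide was read by Coomassie Blue and mitochondrial redox by MTT, against cells from untreated animals.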

[6] = system: HT-1080; experiment: In vitro cytotoxic concentration against human fibrosarcoma cell line (HT1080) using MTT coloration; type: functional, cell-based
[7] = system: Mus musculus; experiment: Physiological change in cardiomyocytes after the treatment of male JRC healthy mice by the administration of compound at dose of 1.5 mg/kg/day cells isolated on the 9th day by using CB assay; type: functional; outline: as §2
[8] = system: HT-1080; experiment: In vitro inhibitory activity against human fibrosarcoma cell line (HT1080) using CV coloration; type: functional, cell-based
[9] = system: Mus musculus; experiment: Physiological change in cardiomyocytes after the treatment of male JRC healthy mice by the administration of compound at dose of 5.0 mg/kg/day cells isolated on the 9th day by using CB assay; type: functional; outline: as §2
[10] = system: B16; experiment: Growth inhibitory effect when administered at dose of 5.0 mg/kg/day given in the schedule of 1,2,3,4,7 day against (B16) mouse melanoma at fourteenth day was determined; type: functional; outline: as §1
[11] = system: N2a; experiment: In vitro cytotoxic concentration against mouse neuroblastoma (neuro 2A) using MTT coloration; type: functional, cell-based
[12] = system: N2a; experiment: In vitro inhibitory activity against mouse neuroblastoma (neuro 2A) using CV coloration; type: functional, cell-based
[13] = system: CCRF S-180; experiment: Growth inhibitory effect when administered at dose of 5.0 mg/kg/day given in the schedule of 1,2,3,4,7 day against Sarcoma S-180 tumor transplanted in male JRC mice at fourteenth day was determined; type: functional, Mus musculus; outline: as §1
[14] = system: Mus musculus; experiment: Physiological change in cardiomyocytes after the treatment of male JRC mice with transplanted sarcoma S-180 by the administration of compound at dose of 5.0 mg/kg/day cells isolated on the 9th day by using CB assay; type: functional; outline: as §2
[15] = system: B16; experiment: Growth inhibitory effect when administered at dose of 5.0 mg/kg/day given in the schedule of 1,2,3,4,7 day against (B16) mouse melanoma at eleventh day was determined; type: functional; outline: as §1
[16] = system: Mus musculus; experiment: Physiological change in cardiomyocytes after the treatment of male JRC mice with transplanted sarcoma S-180 by the administration of compound at dose of 1.5 mg/kg/day cells isolated on the 9th day by using MTT assay; type: functional; outline: as §2
[17] = system: CCRF S-180; experiment: Growth inhibitory effect when administered at dose of 2.0 mg/kg/day given in the schedule of 1,2,3,4,7 day against Sarcoma S-180 tumor transplanted in male JRC mice at fourteenth day was determined; type: functional, organism-based; conditions: Mus musculus
[18] = system: B16; experiment: Growth inhibitory effect when administered at dose of 2.0 mg/kg/day given in the schedule of 1,2,3,4,7 day against (B16) mouse melanoma at fourteenth day was determined; type: functional; outline: as §1
[19] = system: Mus musculus; experiment: Physiological change in cardiomyocytes after the treatment of male JRC healthy mice by the administration of compound at dose of 5.0 mg/kg/day cells isolated on the 9th day by using MTT assay; type: functional; outline: as §2
[20] = system: MG-22A; experiment: In vitro inhibitory activity against mouse hepatoma cell line (MG-22A) using CV coloration; type: functional, cell-based
[21] = system: MG-22A; experiment: In vitro cytotoxic concentration against mouse hepatoma cell line (MG-22A) using MTT coloration; type: functional, cell-based
[22] = system: B16; experiment: In vitro inhibitory activity against mouse melanoma cell line (B16) using CV coloration; type: functional, cell-based
[23] = system: Mus musculus; experiment: Physiological change in cardiomyocytes after the treatment of male JRC healthy mice by the administration of compound at dose of 1.5 mg/kg/day cells isolated on the 9th day by using MTT assay; type: functional; outline: as §2
[24] = system: CCRF S-180; experiment: Growth inhibitory effect administered at dose of 1.5 mg/kg/day given in the schedule of 1,2,3,4,7 day against Sarcoma S-180 tumor transplanted in male JRC mice at eleventh day was determined; type: functional; conditions: Mus musculus, in the assay text read “seventh day” for “eleventh day”; outline: as §1
[25] = system: Mus musculus; experiment: Physiological change in cardiomyocytes after the treatment of male JRC mice with transplanted sarcoma S-180 by the administration of compound at dose of 1.5 mg/kg/day cells isolated on the 9th day by using CB assay; type: functional; outline: as §2
[26] = system: CCRF S-180; experiment: Growth inhibitory effect administered at dose of 1.5 mg/kg/day given in the schedule of 1,2,3,4,7 day against Sarcoma S-180 tumor transplanted in male JRC mice at fourteenth day was determined; type: functional; conditions: Mus musculus, in the assay text read “ninth day” for “fourteenth day”; outline: as §1
[27] = system: CCRF S-180; experiment: Growth inhibitory effect administered at dose of 5.0 mg/kg/day given in the schedule of 1,2,3,4,7 day against Sarcoma S-180 tumor transplanted in male JRC mice at fourteenth day was determined; type: functional; conditions: Mus musculus; outline: as §1
[28] = system: B16; experiment: Growth inhibitory effect administered at dose of 1.5 mg/kg/day given in the schedule of 1,2,3,4,7 day against (B16) mouse melanoma at fourteenth day was determined; type: functional; outline: as §1
[29] = system: B16; experiment: Growth inhibitory effect administered at dose of 2.0 mg/kg/day given in the schedule of 1,2,3,4,7 day against (B16) mouse melanoma at eleventh day was determined; type: functional; outline: as §1
[30] = system: CCRF S-180; experiment: Growth inhibitory effect of compound when administered at dose of 1.5 mg/kg/day given in the schedule of 1,2,3,4,7 day against Sarcoma S-180 tumor transplanted in male JRC mice was determined; No effect; conditions: Mus musculus
[31] = system: B16; experiment: Growth inhibitory effect administered at dose of 1.5 mg/kg/day given in the schedule of 1,2,3,4,7 day against (B16) mouse melanoma at eleventh day was determined; type: functional; outline: as §1
[32] = system: CCRF S-180; experiment: Growth inhibitory effect administered at dose of 1.5 mg/kg/day given in the schedule of 1,2,3,4,7 day against Sarcoma S-180 tumor transplanted in male JRC mice at fourteenth day was determined; No effect; type: functional, organism-based; conditions: Mus musculus; outline: as §1
[33] = system: CCRF S-180; experiment: Growth inhibitory effect administered at dose of 5.0 mg/kg/day given in the schedule of 1,2,3,4,7 day against Sarcoma S-180 tumor transplanted in male JRC mice at eleventh day was determined; type: functional; conditions: Mus musculus; outline: as §1
[34] = system: B16; experiment: Growth inhibitory effect administered at dose of 5.0 mg/kg/day given in the schedule of 1,2,3,4,7 day against (B16) mouse melanoma at fourteenth day was determined; type: functional; outline: as §1
[35] = system: B16; experiment: Growth inhibitory effect administered at dose of 5.0 mg/kg/day given in the schedule of 1,2,3,4,7 day against (B16) mouse melanoma at eleventh day was determined; type: functional; outline: as §1

SMILES: COc1cccc2c1C(=O)c1c(O)c3c(c(O)c1C2=O)C[C@@](O)(C(=O)CO)C[C@@H]3O[C@H]1C[C@H](N)C(O)[C@H](C)O1 (single isomer, unassigned) [DOXORUBICIN]
- inhibition in vivo at 2 mg/kg/day [1]: 25%
- IC50 [2]: < 0.001 µg/mL
- inhibition in vivo at 1.5 mg/kg/day [3]: 70%
- inhibition in vivo at 1.5 mg/kg/day [4]: 60%
- Activity [5]: 130
- IC50 [6]: 0.31 µg/mL (≈ 0.57 µM)
- Activity [7]: 83
- IC50 [8]: 0.17 µg/mL (≈ 0.313 µM)
- Activity [9]: 60
- inhibition in vivo at 5 mg/kg/day [10]: 75%
- IC50 [11]: < 0.001 µg/mL
- IC50 [12]: 0.004 µg/mL (≈ 0.00736 µM)
- Inhibition [13]: 37%
- inhibition in vivo at 5 mg/kg/day ([13]; Mus musculus, CCRF S-180, read-out: Inhibition): 37%
- Activity [14]: 81
- inhibition in vivo at 5 mg/kg/day [15]: 65%
- Activity [16]: 114
- inhibition [17]: Not detectable
- inhibition in vivo at 2 mg/kg/day [18]: 70%
- Activity [19]: 39
- IC50 [20]: < 0.001 µg/mL
- IC50 [21]: 0.73 µg/mL (≈ 1.34 µM)
- IC50 [22]: 0.001 µg/mL (≈ 0.00184 µM)
- Activity [23]: 40
- inhibition in vivo at 1.5 mg/kg/day [24]: 7%
- Activity [25]: 90
- inhibition in vivo at 1.5 mg/kg/day [26]: 28%

SMILES: COc1cccc2c1C(=O)c1c(O)c3c(c(O)c1C2=O)C[C@@](O)(C(=O)CO)C[C@@H]3O[C@H]1C[C@H](NC(=O)OCC2=C(C(=O)OC(C)(C)C)N3C(=O)[C@@H](Cl)[C@@H]3S(=O)(=O)C2)[C@@H](O)[C@H](C)O1
- IC50 [2]: 0.04 µg/mL (≈ 0.0441 µM)
- Activity [5]: 230
- IC50 [6]: 0.08 µg/mL (≈ 0.0882 µM)
- Activity [7]: 92
- IC50 [8]: 0.02 µg/mL (≈ 0.022 µM)
- Activity [9]: 90
- inhibition in vivo at 5 mg/kg/day [27]: 30%
- IC50 [11]: 0.008 µg/mL (≈ 0.00882 µM)
- IC50 [12]: 0.001 µg/mL (≈ 0.0011 µM)
- inhibition in vivo at 1.5 mg/kg/day [28]: 26%
- Activity [14]: 70
- Inhibition [29]: 86%
- inhibition in vivo at 2 mg/kg/day ([29]; Mus musculus, B16, read-out: Inhibition): 86%
- Activity [16]: 225
- Activity [19]: 87
- IC50 [20]: 0.03 µg/mL (≈ 0.0331 µM)
- inhibition [30]: inactive
- IC50 [21]: 0.04 µg/mL (≈ 0.0441 µM)
- inhibition in vivo at 1.5 mg/kg/day [31]: 75%
- IC50 [22]: 0.03 µg/mL (≈ 0.0331 µM)
- Activity [23]: 85
- inhibition [32]: inactive
- Activity [25]: 106
- inhibition in vivo at 5 mg/kg/day [33]: 72%

SMILES: CC1=C(C(=O)OC(C)(C)C)N2C(=O)[C@H](Cl)[C@H]2S(=O)(=O)C1
- IC50 [2]: 2 µg/mL (≈ 6.22 µM)
- IC50 [6]: 6 µg/mL (≈ 18.6 µM)
- IC50 [8]: 6 µg/mL (≈ 18.6 µM)
- IC50 [11]: 2 µg/mL (≈ 6.22 µM)
- IC50 [12]: 2 µg/mL (≈ 6.22 µM)
- IC50 [20]: 6 µg/mL (≈ 18.6 µM)
- IC50 [21]: 2 µg/mL (≈ 6.22 µM)
- IC50 [22]: 3 µg/mL (≈ 9.32 µM)

SMILES: COc1cccc2c1C(=O)c1c(O)c3c(c(O)c1C2=O)C[C@@](O)(C(=O)CO)C[C@@H]3OC1C[C@H](NC(=O)OCC2=C(C(=O)OC(C)(C)C)N3C(=O)/C(=C/C(=O)OC(C)(C)C)[C@@H]3S(=O)(=O)C2)[C@@H](O)[C@H](C)O1 (stereo partly specified)
- IC50 [2]: 0.5 µg/mL (≈ 0.508 µM)
- Activity [5]: 360
- IC50 [6]: 0.5 µg/mL (≈ 0.508 µM)
- Activity [7]: 87
- IC50 [8]: 0.4 µg/mL (≈ 0.406 µM)
- Activity [9]: 75
- inhibition in vivo at 5 mg/kg/day [27]: 22%
- IC50 [11]: 0.04 µg/mL (≈ 0.0406 µM)
- IC50 [12]: 0.04 µg/mL (≈ 0.0406 µM)
- inhibition in vivo at 1.5 mg/kg/day [28]: -49%
- Activity [14]: 90
- inhibition in vivo at 5 mg/kg/day [34]: 16%
- Activity [16]: 270
- Activity [19]: 102
- IC50 [20]: 0.07 µg/mL (≈ 0.0711 µM)
- IC50 [21]: 0.07 µg/mL (≈ 0.0711 µM)
- inhibition in vivo at 1.5 mg/kg/day [31]: 13%
- IC50 [22]: 0.09 µg/mL (≈ 0.0914 µM)
- Activity [23]: 54
- Activity [25]: 92
- inhibition in vivo at 5 mg/kg/day [33]: -10%
- inhibition in vivo at 5 mg/kg/day [35]: 11%

From ChEMBL document CHEMBL1137941, “Doxorubicin prodrug on the basis of tert-butyl cephalosporanate sulfones” (Bioorg Med Chem Lett, 2004)
